Reference: ChEMBL document CHEMBL4145508 (Eur J Med Chem, 2018)
Calls of active or inactive are those of the source. The calls are words filed in the database; no cut-off is given here.

Assays:
[1] = target: T1, Neuraminidase (Influenza A virus, UniProt B4URF0); set-up: species or system chicken/china/1220/2012(H5N1)
[2] = target: T1, Neuraminidase; set-up: species or system duck/Guangdong/674/2014(H5N6)
[3] = system: Influenza A virus; experiment: Antiviral activity against influenza A virus chicken/china/1220/2012(H5N1) infected in chicken embryo fibroblasts assessed as reduction in viral cytopathic effect preincubated with virus for 1 hr followed by viral infection measured after 2 days by CCK-8 assay; type: functional, organism-based
[4] = Cytotoxicity against chicken embryo fibroblasts assessed as reduction in cell viability after 2 days by CCK-8 assay; type: cell-based, Gallus gallus, Fibroblast
Method in brief: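 Chicken embryo fibroblasts grown 24 h at 37 °C, then exposed without virus to compounds dissolved in water and serially diluted 3-fold in DMEM. Incubation was at 37 °C under 5% CO₂, with viability read by CCK-8 at 2 days. CC₅₀, the concentration giving a 50% drop in viability, was fitted from the concentration curve.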

[5] = system: Influenza A virus; experiment: Antiviral activity against influenza A virus duck/Guangdong/674/2014(H5N6) infected in chicken embryo fibroblasts assessed as effect on embryo survival at 0.15625 mmol/L preincubated with virus for 1 hr followed by viral infection measured after […]; type: functional, organism-based
[6] = system: Influenza A virus; experiment: Antiviral activity against influenza A virus duck/Guangdong/674/2014(H5N6) infected in chicken embryo fibroblasts assessed as effect on embryo survival at 2.5 mmol/L preincubated with virus for 1 hr followed by viral infection measured after […]; type: functional, organism-based
[7] = system: Influenza A virus; experiment: Antiviral activity against influenza A virus duck/Guangdong/674/2014(H5N6) infected in chicken embryo fibroblasts assessed as reduction in viral cytopathic effect preincubated with virus for 1 hr followed by viral infection measured after 2 days by CCK-8 assay; type: functional, organism-based
[8] = system: Influenza A virus; experiment: Antiviral activity against influenza A virus duck/Guangdong/674/2014(H5N6) infected in chicken embryo fibroblasts assessed as effect on embryo survival at 10 mmol/L preincubated with virus for 1 hr followed by viral infection measured after […]; type: functional, organism-based
[9] = system: Influenza A virus; experiment: Antiviral activity against influenza A virus chicken/china/1220/2012(H5N1) infected in chicken embryo fibroblasts assessed as effect on embryo survival at 0.15625 mmol/L preincubated with virus for 1 hr followed by viral infection measured after […]; type: functional, organism-based
[10] = system: Influenza A virus; experiment: Antiviral activity against influenza A virus duck/Guangdong/674/2014(H5N6) infected in chicken embryo fibroblasts assessed as effect on embryo survival at 0.625 mmol/L preincubated with virus for 1 hr followed by viral infection measured after […]; type: functional, organism-based
[11] = system: Influenza A virus; experiment: Antiviral activity against influenza A virus chicken/china/1220/2012(H5N1) infected in chicken embryo fibroblasts assessed as effect on embryo survival at 0.0390625 mmol/L preincubated with virus for 1 hr followed by viral infection measured after […]; type: functional, organism-based
[12] = system: Influenza A virus; experiment: Antiviral activity against influenza A virus duck/Guangdong/674/2014(H5N6) infected in chicken embryo fibroblasts assessed as effect on embryo survival at 0.0390625 mmol/L preincubated with virus for 1 hr followed by viral infection measured after […]; type: functional, organism-based
[13] = system: Influenza A virus; experiment: Antiviral activity against influenza A virus chicken/china/1220/2012(H5N1) infected in chicken embryo fibroblasts assessed as effect on embryo survival at 0.625 mmol/L preincubated with virus for 1 hr followed by viral infection measured after […]; type: functional, organism-based
[14] = system: Influenza A virus; experiment: Antiviral activity against influenza A virus chicken/china/1220/2012(H5N1) infected in chicken embryo fibroblasts assessed as effect on embryo survival at 10 mmol/L preincubated with virus for 1 hr followed by viral infection measured after […]; type: functional, organism-based
[15] = system: Influenza A virus; experiment: Antiviral activity against influenza A virus chicken/china/1220/2012(H5N1) infected in chicken embryo fibroblasts assessed as effect on embryo survival at 2.5 mmol/L preincubated with virus for 1 hr followed by viral infection measured after […]; type: functional, organism-based

T1 sequence (B4URF0 whole entry): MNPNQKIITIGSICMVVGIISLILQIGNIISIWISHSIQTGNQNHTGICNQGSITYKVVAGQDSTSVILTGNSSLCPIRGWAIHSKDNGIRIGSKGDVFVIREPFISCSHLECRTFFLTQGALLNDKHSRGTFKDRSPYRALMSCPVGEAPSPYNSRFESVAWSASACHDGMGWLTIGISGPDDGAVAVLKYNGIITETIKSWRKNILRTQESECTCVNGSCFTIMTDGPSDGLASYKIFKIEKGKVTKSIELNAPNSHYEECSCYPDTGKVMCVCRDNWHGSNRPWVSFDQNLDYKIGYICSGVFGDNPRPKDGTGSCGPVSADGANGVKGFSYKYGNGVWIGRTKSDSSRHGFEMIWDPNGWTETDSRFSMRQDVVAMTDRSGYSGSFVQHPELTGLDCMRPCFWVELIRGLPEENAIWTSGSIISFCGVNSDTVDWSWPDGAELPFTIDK

Row | SMILES | IC50 [1] [µM] | IC50 [2] [µM] | further results
1 | CCC(CC)O[C@@H]1C=C(C(=O)NCc2ccccc2F)C[C@H](N)[C@H]1NC(C)=O | 6.26 | 14.7 | 
2 | CCC(CC)O[C@@H]1C=C(C(=O)NCc2ccc(Br)cc2)C[C@H](N)[C@H]1NC(C)=O | 2.07 | 6.01 | 
3 | CCC(CC)O[C@@H]1C=C(C(=O)NCC(=O)O)C[C@H](N)[C@H]1NC(C)=O | 2.53 | 2.16 | 
4 | CCC(CC)O[C@@H]1C=C(C(=O)NCc2cccc(F)c2)C[C@H](N)[C@H]1NC(C)=O | 5.09 | 11.4 | 
5 | CCC(CC)O[C@@H]1C=C(C(=O)Nc2ccc(N3CCOCC3=O)cc2)C[C@H](N)[C@H]1NC(C)=O | 1.46 | 2.27 | 
6 | CCC(CC)O[C@@H]1C=C(C(=O)NCc2ccc(-c3ccsc3)cc2)C[C@H](N)[C@H]1NC(C)=O | 29.8 | > 40 | 
7 | CCC(CC)O[C@@H]1C=C(C(=O)NCc2ccccc2)C[C@H](N)[C@H]1NC(C)=O | 9.87 | 19.9 | 
8 | CCC(CC)O[C@@H]1C=C(C(=O)N[C@@H](C)C(=O)O)C[C@H](N)[C@H]1NC(C)=O | 2.2 | 1.28 | 
9 | CCC(CC)O[C@@H]1C=C(C(=O)N[C@H](C)C(=O)O)C[C@H](N)[C@H]1NC(C)=O | 1.35 | 1.07 | 
10 | CCC(CC)O[C@@H]1C=C(C(=O)NCc2ccc(C(F)(F)F)cc2)C[C@H](N)[C@H]1NC(C)=O | 10.9 | 8.78 | 
11 | CCC(CC)O[C@@H]1C=C(C(=O)O)C[C@H](N)[C@H]1NC(C)=O [OSELTAMIVIR CARBOXYLATE] |  |  | EC50 [3]: 1.35 µM; CC50 at 48 h [4]: > 1000 µM; Activity [5]: inactive; Activity [6]: inactive; EC50 [7]: 0.73 µM; Activity [8]: inactive; Activity [9]: inactive; Activity [10]: inactive; Activity [11]: inactive; Activity [12]: inactive
12 | CCC(CC)O[C@@H]1C=C(C(=O)NCc2ccc(OC)cc2)C[C@H](N)[C@H]1NC(C)=O | > 40 | > 40 | 
13 | CCC(CC)O[C@@H]1C=C(C(=O)N[C@@H](C(=O)O)C(C)C)C[C@H](N)[C@H]1NC(C)=O | 0.0883 | 0.0967 | EC50 [3]: 4.26 µM; CC50 at 48 h [4]: > 1000 µM; Activity [5]: inactive; Activity [13]: inactive; Activity [14]: Active; Activity [6]: inactive; EC50 [7]: 1.31 µM; Activity [15]: inactive; Activity [8]: Active; Activity [9]: inactive; Activity [10]: inactive; Activity [11]: inactive; Activity [12]: inactive
14 | CCC(CC)O[C@@H]1C=C(C(=O)N[C@H](C(=O)O)C(C)C)C[C@H](N)[C@H]1NC(C)=O [listing 1 of 2 here] | 0.135 | 0.248 | 
15 | CCC(CC)O[C@@H]1C=C(C(=O)NCc2ccc(-c3cccs3)cc2)C[C@H](N)[C@H]1NC(C)=O | 7.75 | 10.9 | 
16 | CCC(CC)O[C@@H]1C=C(C(=O)N(C)CCc2cccc(F)c2)C[C@H](N)[C@H]1NC(C)=O | 2.65 | 2.51 | 
17 | C=CCNC(=O)C1=C[C@@H](OC(CC)CC)[C@H](NC(C)=O)[C@@H](N)C1 | 5.03 | 0.41 | 
18 | CCC(CC)O[C@@H]1C=C(C(=O)NCCc2cccc(F)c2)C[C@H](N)[C@H]1NC(C)=O | 15.2 | 32.5 | 
19 | CCC(CC)O[C@@H]1C=C(C(=O)NCc2cccc(Cl)c2)C[C@H](N)[C@H]1NC(C)=O | 3.02 | 7.86 | 
20 | CCC(CC)O[C@@H]1C=C(C(=O)NCCc2ccccc2F)C[C@H](N)[C@H]1NC(C)=O | 3.17 | 5.12 | 
21 | CCC(CC)O[C@@H]1C=C(C(=O)NCc2ccc(F)cc2)C[C@H](N)[C@H]1NC(C)=O | 0.94 | 2.78 | 
22 | CCC(CC)O[C@@H]1C=C(C(=O)NCCN2CCOCC2)C[C@H](N)[C@H]1NC(C)=O | 4.24 | 12.1 | 
23 | CCC(CC)O[C@@H]1C=C(C(=O)NCc2cc(F)cc(F)c2)C[C@H](N)[C@H]1NC(C)=O | 2.22 | 10.4 | 
24 | CCC(CC)O[C@@H]1C=C(C(=O)NCc2ccc(F)cc2Cl)C[C@H](N)[C@H]1NC(C)=O | 3.91 | 19.4 | 
25 | CCC(CC)O[C@@H]1C=C(C(=O)Nc2ccc(F)cc2)C[C@H](N)[C@H]1NC(C)=O | 11.7 | 16.3 | 
26 | CCC(CC)O[C@@H]1C=C(C(=O)NCc2ccc(-c3ccccc3)cc2)C[C@H](N)[C@H]1NC(C)=O | 0.96 | 0.99 | 
27 | CCC(CC)O[C@@H]1C=C(C(=O)N[C@H](C(=O)O)C(C)C)C[C@H](N)[C@H]1NC(C)=O [listing 2 of 2 here] | 0.342 | 0.304 | 
28 | CCC(CC)O[C@@H]1C=C(C(=O)NCc2ccc(C)cc2)C[C@H](N)[C@H]1NC(C)=O | 2.91 | 11 | 
